Results as given in ChEMBL document CHEMBL4513216, “Probing the Open Global Health Chemical Diversity Library for Multistage-Active Starting Points for Next-Generation Antimalarials” (ACS Infect Dis, 2020).

experiment: Toxicity liver stage against HepG2, at 10uM; assay type: cell-based; set-up: test concentration 10 uM, cell line HepG2-A16-CD81EGFP; details: human, HepG2-A16-CD81EGFP cells; read-out: INHIBITION
Summary of the method: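 Uninfected HepG2-A16-CD81EGFP cells, 3 × 10^3 per well, 1536-well, plated on prespotted compound at 10 μM final, parasite-free screening media added to match infected plates; puromycin 10 μM positive, DMSO 0.5% negative; run in parallel with 48 h PbLuc assay at 37 °C, 5% CO2; viability by CellTiter-Glo luminescence, normalized to controls.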

Compound | cytotoxicity at 10 µM [%]
Cn1ncc2c1CCCN(C(=O)C1CCC1)C2 | -3.15
CN(CC(=O)NCCc1ccccn1)C(=O)c1cccs1 | 2.26
COc1ccc(-c2nnc([C@H]3CCN(CC(C)(C)C)C3)o2)cc1 | -3.43
CC(C)(C)C(=O)CN1Cc2ccccc2NCCC1=O | -3.19
CC1CC(=O)c2cc(C(=O)N3CCc4ccccc4C3)c(=O)[nH]c2C1 (configuration not stated) | -4.65
O=S(=O)(NCC1(O)CCOc2ccccc21)c1ccccc1F (configuration not stated) | 7.22
Cn1c(C(F)(F)F)nn(CCNC(=O)c2ccccn2)c1=O | -1.4
CS(=O)(=O)N1CCCC12CCCN(C(=O)c1ccncc1)C2 (configuration not stated) | -159
Cc1ccc(S(=O)(=O)NC2=NCN(CCc3cccs3)CN2)cc1 | 4.77
COc1ccccc1NC(=O)CSC1CCc2ccccc2NC1=O (configuration not stated) | 20
CC(C)c1nnc2ccc(N3CCC(C(N)=O)CC3)nn12 | 8.63
Fc1cccc(Cl)c1CNCc1ccccn1 | -2.25
CCn1cc(NC(=O)C(C)n2ncc(Cl)c2C)c(C(=O)NCC(C)C)n1 (configuration not stated) | 0.557
CC(C)NC(=O)COc1ccc(-c2nc(C(C)C)no2)cc1 | 5.67
COc1cccc(OCCNS(=O)(=O)Cc2ccccc2)c1 | -15.7
C=CNC(=O)c1nnc2ccc(N3CCOCC3)cc2n1 | 8.85
CSc1ncnc(NCc2cccs2)c1C#N | -0.277
CN(C)C(=O)c1cncnc1-c1ccc(CNC(=O)C2CC2)cc1 | 2.33
Cc1onc(-c2ccncc2)c1C(=O)NC1CCCOC1 (configuration not stated) | 4.51
Cc1c(C(=O)N2CCC(C(=O)c3nc4ccccc4s3)CC2)cnn1C | 6.32
CN1CCC(c2nnc3n2CCN(S(=O)(=O)c2ccccc2Cl)C3)CC1 | 2.58
COc1ccc(CC(=O)N2CCN(Cc3ccco3)C[C@H]2C)cc1OC | 1.02
Cc1cc2c(c(=O)n1CCC(=O)O)C=CC(C)(C)O2 | 10.8

Compound | cytotoxicity at 10 µM [%]
CC(Cn1cc(Cl)cn1)C(=O)Nc1ccc(CN2CCCCCC2)cc1 (configuration not stated) | 8.66
Cc1nc(C2CCN2c2ncccn2)cc(N(C)C)n1 (configuration not stated) | -4.8
O=C(O)c1ccc(=O)n(CC(c2ccc(Cl)cc2)N2CCCCCC2)c1 (configuration not stated) | 1.12
Cc1cc(C(F)(F)F)n2nc(C3CCN(S(=O)(=O)N(C)C)CC3)cc2n1 | -2.88
Oc1cc(C2CCCCN2Cc2ccsc2)nc(-c2ccncc2)n1 (configuration not stated) | 9.89
CCc1cc(C(=O)N[C@@H]2CC[C@@H](N3CCOCC3)[C@@H]2O)no1 | 37.5
Nc1nccnc1C1CN(C(=O)c2ccc3c(c2)OCO3)CCO1 (configuration not stated) | -23.7
NC(=O)CN1CCOCC(Cc2ccccc2Cl)C1 (configuration not stated) | 3.18
CCc1nnc(Nc2cccc(C3CCN(C(=O)CO)CC3)n2)s1 | -3.86
O=c1[nH]c(-c2ccccn2)nc2c1CCN(Cc1cccc(O)c1)C2 | -17.6
O=C(C1CCCC1)N1CC2(CCNC2)OCc2ccccc21 (configuration not stated) | 8.9
COc1ccccc1CN1CCCC2(Cc3ccccc3CNC2=O)C1 (configuration not stated) | 6.2
COc1ccc(C(C)NCc2ccsc2)cc1Cn1cccn1 (configuration not stated) | 7.86
COCCN(Cc1ccccn1)C(=O)CC1OCCc2ccccc21 (configuration not stated) | -42.5
CNC(=O)c1cccc(CCNC2CCSc3ccccc32)c1 (configuration not stated) | 3.42
CC(C)(CNC(=O)C1(c2ccccc2)CCOCC1)C(=O)O | 1.25
COc1cc(Cl)c(CN2CCC(C(N)=O)C2)cc1Cl (configuration not stated) | -2.4
Cc1ccc(OCc2cccc(C(=O)N(C)C(C)CC#N)c2)cn1 (configuration not stated) | 6.36
O=C(NCCc1nncn1C1CC1)C1SCCc2sccc21 (configuration not stated) | -1.6
Cc1nc(NS(=O)(=O)c2ccc(F)c(Br)c2)no1 | 6.04
O=C(OCC1CCCN(C(=O)c2ccccc2)C1)c1cscn1 (configuration not stated) | -9.92
Cc1cn2c(CN(C)C(=O)c3ncoc3C)c(C)nc2s1 | -3.28
CCOC(C)c1nc(CN2CCC(C3OCCO3)CC2)cs1 (configuration not stated) | -1.91

Compound | cytotoxicity at 10 µM [%]
CN(C)C(=O)CCNC(=O)c1cnc(-c2ccccc2)nc1 | 4.87
O=C(c1cccc(NCCOc2ccc(F)cc2)c1)N1CCOCC1 | 7.43
CC(C)(NC(=O)CCc1ccco1)c1ccc2c(c1)OCCO2 | 1.44
CC(CN1CCOCC1)NC(=O)NCc1cccs1 (configuration not stated) | -15.9
CC(=O)N1CCN(C(=O)CN2CCN(c3cccc(C)c3)CC2)CC1 | -1.75
N#CCSCCCN1CCN(C(=O)c2cccc(Cl)c2)CC1 | -161
CC(=O)NCCNC(=O)c1ccc(C)c(-n2cccc2)c1 | -2.04
CC(c1nc(C2CC2)no1)N1CCN(CC(=O)N2CCOCC2)CC1 (configuration not stated) | 6.75
O=C(CN1CCOC(Cn2cccn2)C1)Nc1cccnc1 (configuration not stated) | 10.7
Cc1cc(NC(=O)C(C)Nc2cccc(COCc3ccco3)c2)no1 (configuration not stated) | -1.42
Cc1cc(C)c(CNC(=O)NC2COc3ccccc3C2)c(=O)[nH]1 (configuration not stated) | -13.8
CCCc1nn(C2CCN(C(C)C)C2=O)c(=O)o1 (configuration not stated) | -3.59
Cn1c(CCCNc2nccnc2C#N)nc2ccccc21 | -8.98
O=C(Nc1ccn(Cc2cccc3cccnc23)n1)C1COCCO1 (configuration not stated) | 5.18
Cc1nc2scc(C)n2c1CNc1ccc(C(=O)O)cc1 | 7.05
Cc1cc(F)c2c(c1)CCCN2C(=O)c1cncc(Br)c1 | 1.25
Cc1ccc(-c2ncc(CNc3cnccc3CO)s2)o1 | -10.9
CN(CC(=O)NCC(C)(C)c1ccc2c(c1)OCO2)c1cnccn1 | -7.5
CCOC(=O)C1CCN(CCCc2nnnn2-c2ccccc2)CC1 | 0.462
Cc1ccc(CNC(=O)NCc2ccco2)s1 | 3.47
CC(C)Oc1cccc(CC(=O)N(CC(N)=O)C2CCCC2)c1 | -2.09
Cc1cc(C)n(CC2CCCCN2CC(=O)Nc2nncs2)n1 (configuration not stated) | -4.25
COCCn1ccc(NC(=O)Nc2ccc(C(N)=O)c(F)c2)n1 | 2.63

Compound | cytotoxicity at 10 µM [%]
COc1cc(N2C[C@H](OCc3cccnc3)[C@H]3OCCC[C@H]32)ncn1 | 4.13
CC1(C)OC(=O)N(CCCOc2ccc(F)cc2)C1=O | 0.17
CCN(CC)C(=O)Cn1cc(C(=O)NCCc2scnc2C)nn1 | -4.47
Cc1[nH]c(-c2ccccc2)nc1C(=O)N1CCC(O)(CO)CC1 | 1.1
O=C(Cc1ccccn1)N1CCCC(c2nccn2CC2CCC2)C1 (configuration not stated) | -2.11
CN(C)CCO[C@H]1C[C@@H](O)C12CCN(c1ncccc1Cl)CC2 | 5.37
CN(CCc1cn[nH]c1)Cc1nc(Cc2cccc(C(F)(F)F)c2)no1 | 0.361
COC(=O)c1cc(NC(=O)NCC2CCS(=O)(=O)C2)ccc1Cl (configuration not stated) | 2.57
COCCN(C)C[C@@H]1CN(C(=O)c2cccc(Cl)c2)C[C@@H]1CO | -16.7
COc1cccc(N2CCN(C(=O)C(O)c3ccccc3Cl)CC2=O)c1 (configuration not stated) | 3.25
CSc1cccc(CN(C)C(=O)CN2CCN(c3ncccn3)CC2)c1 | 4.64
CC(C)CC(O)C1CCN(Cc2ccc(N(C)C)nc2)CC1 (configuration not stated) | 1.75
COc1cc(F)c(C(=O)N2C[C@@H](CN(C)CCO)[C@@H](CO)C2)c(F)c1 | -1.53
Cc1noc(C)c1CN1CCC(c2nnc(Cn3cccn3)n2C)CC1 | 3.82
COCc1nnc(C(=O)N2CC(N3CCCCC3)C2)o1 | -3.57
Cc1ccnn1CC(=O)N1CCN(C2CCc3ccccc3C2)CC1 (configuration not stated) | -131
CCc1cc(N2CCC(NCCc3ccccc3F)CC2)nc(C)n1 | 7.33
O=S1(=O)CCC(n2cc(C3=CCN(CCn4cccc4)CC3)cn2)C1 (configuration not stated) | -8.5
Cc1nc[nH]c1CN1CCn2nc(CN3CC[C@H](F)C3)cc2C1 | 5.01
Cc1noc(-c2ccnc(N3CCN(C4CCOCC4)CC3)c2)n1 | 1.83
CN(Cc1ccccc1CN1CCCC1)C(=O)c1c[nH]c(=O)[nH]1 | -3.99
CCc1nc(CN2CCCN(C(=O)c3cnc(C)cn3)CC2)cs1 | -4.81
c1nc(N2CCCC2Cn2cncn2)c2sccc2n1 (configuration not stated) | -9.19

Compound | cytotoxicity at 10 µM [%]
CN(Cc1ccccc1)CC(O)Cn1cnc2sccc2c1=O (configuration not stated) | -6.54
CNC(=O)NCc1nn(-c2ccccc2)c2c1CCC2 | -10.8
COCCc1noc(CN2CCCCC2Cn2cncn2)n1 (configuration not stated) | -1.9
CCn1cc(NC(=O)C2CCN(CC(=O)N3CCOCC3)CC2)cn1 | -3.46
COCc1nc(C(=O)NS(=O)(=O)c2ccc(C)s2)cs1 | -4.61
N#CC1(C(=O)NCCCNc2ccc(C(F)(F)F)cn2)CCCC1 | -6.36
Cc1nnc2n1CCN(Cc1ncc(-c3ccc(Cl)cc3)o1)C2 | -17.7
Clc1snnc1CN1CCCCC1Cn1cncn1 (configuration not stated) | -0.575
Cc1ccc(-c2nc(CCNC(=O)CCN3CCOC3=O)co2)cc1 | 2.33
CC(NC(=O)N1CCC(OCc2ccccc2)CC1)c1nncn1C (configuration not stated) | -1.49
COCc1nc(C(=O)N2CCCC2c2noc(C(C)C)n2)cs1 (configuration not stated) | 0.866
CCCN1C(=O)CC2(CCCNC2)C1=O (configuration not stated) | 4.1
COc1cccc(Cn2c(C3CCNCC3)cc3cccnc32)c1 | 0.115
CN(C)C(=O)[C@@H]1CCO[C@@H]2CCN(Cc3ccc4c(c3)OCO4)C[C@@H]21 | -3.76
O=S(=O)(NCC1OCCc2cn(Cc3ccccn3)nc21)C1CC1 (configuration not stated) | -143
CS(=O)(=O)N1CCC2(CC1)CC(Oc1ccccn1)CO2 (configuration not stated) | -150
Cc1nc(CN2CCO[C@H]3[C@H](OCC(=O)N(C)C)CC[C@@H]32)cs1 | 0.129
CO[C@@H]1CN(Cc2scnc2C)[C@@H]2CCCO[C@@H]21 | -6.34
CN(Cc1cncnc1)[C@@H]1CN(Cc2ccco2)C[C@@H]2CCCO[C@@H]21 | -1.6
Cc1ncsc1CN1CC[C@H]2OCC[C@@]2(C(=O)NC(C)C)C1 | 9.38
